Read-outs that look alike come from different tables or passages of the source.
Key:
[1] = system: H1299 and H460 xenografts; assay type: in vivo, NOD/SCID mice
[2] = system: MCF7 cells; assay: Peptide-SAQdot605 binding, fluorescence microscopy; assay type: cell-based
[3] = system: human NSCLC tumor samples; assay: Tumor microarray binding of Peptide-SAQdot 605; conditions: of 59 human NSCLC tumor samples; 10 nM Peptide-SAQdot 605, 30 minutes
How it was run: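 Commercial paraffin lung cancer tissue microarray; dewaxed, antigen retrieval in 10 mM citrate pH 6.0 at 65°C for 10 min, blocked in PBS + 2.5% BSA. Stained with peptide conjugated 1:1 to streptavidin-Qdot605 in 50% PBS/50% RPMI with 2.5% bovine serum. Washed, DAPI-mounted, three areas imaged per sample. Red Qdot signal compared against green-channel autofluorescence; scored by five independent scientists.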

Sequence | H460 tumor/H1299 tumor ([1]; animal shown, 24 h) [fold] | H460 tumor/lung ([1]; animal shown, 24 h) [fold] | H460/lung ([1]; average of mice (± SEM in text), i.v., ex vivo, 24 h) | H460 tumor/H1299 tumor ([1]; average of mice, i.v., ex vivo, 24 h) | Binding of peptide-SAQdot605 [2] | Tumor specificity in vivo ([1]; acetylated peptide) | Tumor uptake of non-acetylated peptide ([1]; free amino-terminus, before acetylation) | Samples scored positive for peptide binding [3] [%]
EAMNSAEQSAAVVQWEKRRI [Peptide H460.1] | 8 | 15 | 14 ± 6.5 | 27 | specific binding | – | – | –
FHAVPQSFYTAP [HCC15.2] | – | – | – | – | – | accumulates in both H1299 and H460 tumors | No tumor uptake | 24

Source: publication PMC3967199 (Scientific Reports, 2014)
